In PMC5026623 (Circulation research, 2016):

Target: apoA1 (Homo sapiens, UniProt P02647)
Assay: surface plasmon resonance, protein immobilised on CM5 chip
Assay type: binding
Procedure, shortened: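 Biosensor binding-kinetics run: apoA1 covalently coupled to a CM5 sensor chip, with apoA2 and apoE coupled the same way for comparison. Kinetics of test lipid binding to the immobilised protein recorded.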

Chain of apoA1 (P02647 25-267): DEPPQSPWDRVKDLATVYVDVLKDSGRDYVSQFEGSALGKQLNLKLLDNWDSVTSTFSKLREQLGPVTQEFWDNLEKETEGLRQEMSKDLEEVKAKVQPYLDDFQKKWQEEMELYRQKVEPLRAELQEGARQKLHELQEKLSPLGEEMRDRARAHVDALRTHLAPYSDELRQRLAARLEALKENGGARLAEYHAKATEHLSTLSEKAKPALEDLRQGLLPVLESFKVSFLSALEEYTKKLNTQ

PIP2
Kd: 140 nM
